Results: ChEMBL document CHEMBL4765333, “Novel NO-releasing scopoletin derivatives induce cell death via mitochondrial apoptosis pathway and cell cycle arrest” (Eur J Med Chem, 2020)
pIC50: −log10 of the molar value.

Key:
HepG2 = assay: Anticancer activity against human HepG2 cells assessed as inhibition of cell proliferation measured after 48 hrs by MTT assay; assay type: functional, cell-based; conditions: HepG2, 48 h
Outline: (§1)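 Cells seeded at ~5,000/well, grown 24 h to partial monolayer, then exposed 48 h at 37°C, 5% CO2 to 0.5, 1, 2, 4, 10 and 20 µM (DMSO ≤0.1%). MTT final 0.5 mg/ml for 4 h, formazan dissolved in DMSO, A570. Survival expressed as % of untreated control; IC50 from dose-response curves; three independent experiments. MDA-MB-231, MCF-7, HepG2 in DMEM; A549 and LO-2 in RPMI-1640; 10% FBS.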

MCF7 [1] = assay: Antiproliferative activity against human MCF7 cells assessed as inhibition of cell growth rate at 10 uM measured after 48 hrs by MTT assay; assay type: functional
Outline: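 MCF-7 cells in DMEM with 10% FBS exposed to a single 10 µM concentration for 48 h. Read-out by MTT (0.5 mg/ml, 4 h, DMSO dissolution, A570). Inhibition rate given versus untreated control as mean ± SD, n = 3.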

[2] = Anticancer activity against human MDA-MB-231 cells assessed as inhibition of cell proliferation measured after 48 hrs by MTT assay; assay type: functional, cell-based; conditions: MDA-MB-23, 48 h; outline: as §1
[3] = Prodrug release in human MDA-MB-231 cells assessed as increase in intracellular NO level at 25 uM measured after 2.5 hrs by total nitric oxide assay; assay type: ADME, cell-based; conditions: mda-mb-23, 2.5 h
Outline: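 MDA-MB-231 (2×10^5 cells/well) cultured 24 h, then treated 2.5 h with compound at 25 µM or DMSO. Cells harvested, lysed in nitric oxide assay buffer 1 h on ice; lysate NO quantified with a total nitric oxide assay kit. Mean ± SD, n = 3.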

MCF7 [4] = assay: Anticancer activity against human MCF7 cells assessed as inhibition of cell proliferation measured after 48 hrs by MTT assay; assay type: functional, cell-based; conditions: MCF7, 48 h; outline: as §1
L02 = assay: Cytotoxicity against human L02 cells assessed as reduction in cell viability measured after 48 hrs by MTT assay; assay type: cell-based; conditions: L02, 48 h; outline: as §1
A549 = assay: Anticancer activity against human A549 cells assessed as inhibition of cell proliferation measured after 48 hrs by MTT assay; assay type: functional, cell-based; conditions: A549, 48 h
Outline: as §1, with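 “experiments.” for “experiments. MDA-MB-231, MCF-7, HepG2 in DMEM; A549 and LO-2 in RPMI-1640; 10% FBS.”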

[5] = Anticancer activity against human MDA-MB-231 cells assessed as inhibition of cell proliferation measured after 48 hrs in presence of 3-amino-7-hydroxy-6-methoxy-2H-chromen-2-one by MTT assay; assay type: functional, cell-based; conditions: MDA-MB-23, 48 h
Outline: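 MDA-MB-231 cells in DMEM with 10% FBS, ~5,000 cells/well, 24 h attachment, then compound for 48 h at 37°C, 5% CO2. MTT 0.5 mg/ml final for 4 h, DMSO solubilization, absorbance 570 nm; inhibition relative to untreated cells; experiments done three times.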

[6] = Prodrug release in human MDA-MB-231 cells assessed as increase in intracellular NO level at 10 uM measured after 2.5 hrs by DAF-FM DA reagent based scanning electron microscopy; assay type: ADME, cell-based; conditions: mda-mb-231, 2.5 h, in the assay text read “laser scanning confocal microscopy” for “scanning electron microscopy”
Outline: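 After 24 h growth at 5×10^4 cells/well, MDA-MB-231 cells loaded with DAF-FM DA (5 µM) 30 min at 37°C, 5% CO2, PBS-washed, then incubated 2.5 h with compound at 1 or 10 µM (scopoletin at 10 µM). NO fluorescence imaged by laser scanning confocal microscopy.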

pIC50 (HepG2) | Drug metabolism [3] | pIC50 (MCF7 [4]) | pIC50 (A549) | Drug metabolism [6] | Compound | inhibition at 10 µM (MCF7 [1]) | pIC50 [2] | pIC50 (L02) | pIC50 [5]
5.42 | Metabolite_Detected | 5.35 | 5.03 | – | COc1cc2ccc(=O)oc2cc1OCCCCCCOc1no[n+]([O-])c1S(=O)(=O)c1ccccc1 | 84.8% | 5.47 | 4.91 | –
5.44 | Metabolite_Detected | 5.45 | 5.14 | – | COc1cc2ccc(=O)oc2cc1OCCOc1no[n+]([O-])c1S(=O)(=O)c1ccccc1 | 89.2% | 5.54 | 4.96 | –
5.55 | Metabolite_Detected | 5.62 | 5.01 | – | COc1cc2cc(NC(C)=O)c(=O)oc2cc1OCCCOc1no[n+]([O-])c1S(=O)(=O)c1ccccc1 | 88.5% | 5.42 | 5.08 | –
5.47 | Metabolite_Detected | 5.41 | 4.97 | – | COc1cc2ccc(=O)oc2cc1OCCCCCOc1no[n+]([O-])c1S(=O)(=O)c1ccccc1 | 87.1% | 5.50 | 5.05 | –
– | – | – | – | – | O=S(=O)(c1ccccc1)c1c(OCCCO)no[n+]1[O-] | – | 5.14 | – | 5.20
< 4.60 | – | < 4.60 | < 4.60 | Metabolite_Notdetected | COc1cc2ccc(=O)oc2cc1O [SCOPOLETIN] | 7.95% | < 4.60 | < 4.60 | –
5.54 | – | 5.64 | 5.26 | – | COc1cc2ccc(=O)oc2cc1OCCCOc1no[n+]([O-])c1S(=O)(=O)c1ccccc1 | 88.6% | 5.73 | 5.11 | –
5.51 | Metabolite_Detected | 5.50 | 5.09 | – | COc1cc2cc(N)c(=O)oc2cc1OCCCCCCOc1no[n+]([O-])c1S(=O)(=O)c1ccccc1 | 84.4% | 5.53 | 4.99 | –
5.49 | Metabolite_Detected | 5.52 | 5.21 | – | COc1cc2ccc(=O)oc2cc1OCCCCOc1no[n+]([O-])c1S(=O)(=O)c1ccccc1 | 84.4% | 5.55 | 5.03 | –
5.51 | Metabolite_Detected | 5.56 | 5.23 | – | COc1cc2cc(N)c(=O)oc2cc1OCCOc1no[n+]([O-])c1S(=O)(=O)c1ccccc1 | 88.5% | 5.61 | 5.01 | –
– | – | – | – | – | COc1cc2cc(NC(C)=O)c(=O)oc2cc1O | 5.21% | – | – | –
5.58 | Metabolite_Detected | 5.64 | 5.30 | – | COc1cc2cc(N)c(=O)oc2cc1OCCCCOc1no[n+]([O-])c1S(=O)(=O)c1ccccc1 | 89% | 5.71 | 5.06 | –
5.27 | Metabolite_Detected | 5.20 | 4.94 | – | COc1cc2cc(NC(C)=O)c(=O)oc2cc1OCCCCCOc1no[n+]([O-])c1S(=O)(=O)c1ccccc1 | 73.6% | 5.36 | 4.86 | –
5.32 | Metabolite_Detected | 5.16 | 5.06 | – | COc1cc2cc(NC(C)=O)c(=O)oc2cc1OCCOc1no[n+]([O-])c1S(=O)(=O)c1ccccc1 | 83.7% | 5.30 | 4.99 | –
– | – | – | – | – | COc1cc2cc(N)c(=O)oc2cc1O | 7.13% | < 4.60 | – | –
5.18 | Metabolite_Detected | 4.95 | 4.83 | – | COc1cc2cc(NC(C)=O)c(=O)oc2cc1OCCCCCCOc1no[n+]([O-])c1S(=O)(=O)c1ccccc1 | 48.6% | 5.10 | 4.76 | –
5.48 | Metabolite_Detected | 5.46 | 5.14 | – | COc1cc2cc(NC(C)=O)c(=O)oc2cc1OCCCCOc1no[n+]([O-])c1S(=O)(=O)c1ccccc1 | 80.4% | 5.50 | 5.04 | –
5.46 | Metabolite_Detected | 5.58 | 5.16 | – | COc1cc2cc(N)c(=O)oc2cc1OCCCCCOc1no[n+]([O-])c1S(=O)(=O)c1ccccc1 | 88.8% | 5.62 | 4.91 | –

Compound | pIC50 (HepG2) | Drug metabolism [3] | pIC50 (MCF7 [4]) | pIC50 (A549) | Drug metabolism [6] | inhibition at 10 µM (MCF7 [1]) | pIC50 [2] | pIC50 (L02) | pIC50 [5]
COc1cccc2c1C(=O)c1c(O)c3c(c(O)c1C2=O)C[C@@](O)(C(=O)CO)C[C@@H]3O[C@H]1C[C@H](N)[C@H](O)[C@H](C)O1 [DOXORUBICIN] | 6.21 | – | 6.22 | – | – | – | 6.26 | 6.23 | –
